MrgX1 allo act: allosterically activates human MrgX1 receptor signaling; B-score at 10 µM; Q96LB2; 310,000 compounds, 0.63% hits; MrgX1-HEK293, Fluo-4 calcium flux, FDSS; active compounds read high;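 active = plate-corrected calcium response at least 3 library SD above typical, normal starting fluorescence, not activating the receptor alone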;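 note: compound read alongside a low EC10 to EC30 dose of BAM8-22 agonist; peak minus trough fluorescence over baseline measured at the second addition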
Target sequence (Q96LB2 whole entry, looked up): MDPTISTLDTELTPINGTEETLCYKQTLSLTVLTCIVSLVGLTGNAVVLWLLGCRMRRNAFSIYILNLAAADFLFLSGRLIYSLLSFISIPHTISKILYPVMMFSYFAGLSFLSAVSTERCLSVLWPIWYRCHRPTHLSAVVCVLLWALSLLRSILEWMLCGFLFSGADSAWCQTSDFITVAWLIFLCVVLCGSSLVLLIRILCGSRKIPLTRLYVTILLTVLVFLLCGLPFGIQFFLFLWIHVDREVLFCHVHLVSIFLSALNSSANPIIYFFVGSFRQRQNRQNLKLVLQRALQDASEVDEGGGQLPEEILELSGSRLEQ
RGS4 act: potentiators or activators of RGS4. B-score at 10 µM. AID 463111. HEK293 M3R/inducible RGS4, carbachol calcium flux Fluo4; active compounds read low. 310,000 compounds, 0.92% hits;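 active = B-score of the integrated calcium signal more than 4 SD below the library mean, with starting fluorescence not abnormally high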;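 note: negative B-score means reduced calcium response which marks RGS4 activation or potentiation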
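Assay system: Inducible-RGS4 HEK293 cells carrying M3 receptor | Schedule: Compound preincubation 20 min at room temperature before agonist | Signal: Kinetic calcium fluorescence imaging with Fluo4-AM dye, 2 µM | Read-out basis: B score from integrated fluorescence ratio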
RGS4 inh: human RGS4 inhibition. B-score at 10 µM. 310,000 compounds, 0.45% hits. HEK293 M3R/RGS4 inducible, Fluo-4 calcium flux; active compounds read high; triggered by carbachol at its EC20;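 active = B-score, a plate-corrected calcium signal, over three deviations above library mean, with baseline fluorescence within five deviations of library mean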;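 note: RGS4 expression induced by doxycycline in cells with stable M3 receptor; B-score is computed from the integrated fluorescence ratio over baseline after carbachol; higher B-score means a larger calcium signal and so more RGS4 inhibition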
Target sequence (P49798 whole entry, looked up): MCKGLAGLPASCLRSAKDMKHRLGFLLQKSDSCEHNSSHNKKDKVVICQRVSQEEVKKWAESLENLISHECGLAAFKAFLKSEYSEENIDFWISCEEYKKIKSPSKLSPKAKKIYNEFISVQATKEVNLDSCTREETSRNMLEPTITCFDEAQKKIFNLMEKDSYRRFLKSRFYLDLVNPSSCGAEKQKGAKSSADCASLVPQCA
MrgX1 agonist: agonists of human MrgX1 receptor | Q96LB2 | MrgX1-HEK293 cells, Fluo-4 calcium fluorescence, agonist mode; active compounds read high | B-score at 10 µM | 310,000 compounds, 0.44% hits | AID 588627;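 active = calcium response B-score plate-corrected fluorescence ratio at least 3 library SD, with starting fluorescence B-score inside 5 SD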
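System: HEK293 cells stably expressing human MrgX1 receptor; Dosing: test compound in the initial addition of three; Schedule: overnight plating, then 30 min 37 °C plus 30 min room-temperature dye loading; Detection: kinetic calcium dye fluorescence, Fluo-4 NW; Controls: per-plate positive and negative controls for Z′ factor.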
MrgX1 antagonist: human MrgX1 receptor antagonism, primary screen; MRGX1-HEK293 calcium flux, Fluo-4, BAM8-22 antagonism; active compounds read low; Q96LB2; B-score at 10 µM; AID 588676; 310,000 compounds, 1.3% hits;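 active = calcium-response B-score plate-corrected more than 3 library SD below zero, starting fluorescence within 5 deviations, no agonist response on first addition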;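 note: peak minus trough fluorescence over baseline after final BAM8-22 challenge near maximal dose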
MrgX1 antag conf: reconfirmed antagonist of human MrgX1 receptor signaling; shares compounds with MrgX1 antagonist; MrgX1-HEK293, BAM8-22 calcium flux, Fluo-4; active compounds read low; remaining BAM8-22 calcium response % of control (active compounds read low), % at 10 µM; AID 602420; 2,300 compounds, 19% hits;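 active = remaining agonist calcium response no higher than 100% minus 3 SD of agonist-only control wells, with starting fluorescence near control levels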;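 note: agonist BAM8-22 given at a near maximal EC90 to ECmax level; peak minus minimum fluorescence divided by baseline after agonist addition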
HEK293 Ca flux: counter-screen for MrgX1 antagonists: effect in parental HEK293 cells; 4,000 compounds, 2% hits; fluorescence ratio F(max-min)/F0 at 10 µM; Fluo-4 calcium fluorescence, FDSS; shares compounds with MrgX1 antagonist; AID 624111;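 active = duplicate-averaged calcium fluorescence ratio at least three times the standard deviation of buffer wells, a nonspecific response in parental cells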
HEK293 Ca counter: counter-screen for MrgX1 allosteric activators: effect in parental HEK293 cells | shares compounds with MrgX1 antagonist | fluorescence ratio F(max-min)/F0 at 10 µM | parental HEK293 calcium flux, Fluo-4 fluorescence ratio; active compounds read high | 4,000 compounds, 0.4% hits;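 active = calcium fluorescence ratio, averaged over duplicates, at least 3 SD of the buffer-well ratio, meaning a nonspecific response in receptor-free cells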;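 note: untransfected parental HEK293 lacking MrgX1 used as counterscreen for MrgX1 allosteric activators; fluorescence change taken during the second addition on a kinetic imager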
HEK293 Ca cntr2: MrgX1 activator counter-screen hit in parental HEK293 cells; Fluo-4 calcium fluorescence (FDSS); active compounds read high; AID 624115; fluorescence ratio F(max-min)/F0 at 10 µM; shares compounds with MrgX1 antagonist; 4,000 compounds, 8.7% hits;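 active = calcium fluorescence ratio at least three times the spread of buffer wells, meaning a non-specific response in parental cells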
A number is an active result; . = inactive; / = no result given. Hits are enriched below; roughly 3.5% of the tested compounds scored in any of these assays.

SMILES	MrgX1 allo act	RGS4 act	RGS4 inh	MrgX1 agonist	MrgX1 antagonist	MrgX1 antag conf	HEK293 Ca flux	HEK293 Ca counter	HEK293 Ca cntr2
CCCCCN1CC(=O)N2Cc3[nH]c4ccccc4c3C[C@H]2C1=O	.	.	.	.	-19	.	.	.	.
Nc1c(C(=O)O)ccc2c1C(=O)c1ccccc1C2=O	.	.	.	.	.	/	/	/	/
Cc1ccccc1C(=O)NC1CCN(Cc2nnnn2CCc2ccccc2)CC1	.	.	.	.	.	/	/	/	/
Cc1cc(C)c2c(N)c(C(=O)Nc3ccc([N+](=O)[O-])cc3)sc2n1	.	.	.	.	.	/	/	/	/
COc1ccccc1N1N=C(c2ccc([N+](=O)[O-])cc2)CC1c1ccccc1 (centres undefined)	.	.	.	.	-15	.	0.69	.	.
CCCC[n+]1ccc(-c2nc3ccc([N+](=O)[O-])cc3[nH]2)cc1	.	.	.	.	.	/	/	/	/
CCN(CC)S(=O)(=O)c1cc([N+](=O)[O-])ccc1N1CCC(C(N)=O)CC1	.	.	.	.	.	/	/	/	/
O=C1CSC(c2cccnc2)N1Cc1cccnc1 (centres undefined)	.	.	.	.	.	/	/	/	/
CC(C)On1c(SC(C)C)nc2ccccc2c1=O	.	.	.	.	.	/	/	/	/
COc1cccc(CNS(=O)(=O)c2c(C(=O)N3CCCC3)c(C)n(C)c2C)c1	.	.	.	.	.	/	/	/	/
O=C(NCCc1ccccc1)NC1CCCCC1	.	.	.	.	-4.8	.	.	.	.
COc1cc(OC)c(OC)cc1CN(C)C(c1ccccc1)c1nnnn1-c1ccccc1C (centres undefined)	.	.	.	.	.	/	/	/	/
Cc1nc2ccc(NC(=O)c3cccc(C(F)(F)F)c3)cc2o1	.	.	.	.	.	/	/	/	/
COc1cc(-c2cc(C(=O)N(C)Cc3ccccc3)c3ccccc3n2)cc(OC)c1OC	.	.	.	.	.	/	/	/	/
O=[N+]([O-])c1ccc(-c2nc3ccc([N+](=O)[O-])cc3[nH]2)cc1	.	.	.	.	-10	.	.	.	.
c1cncc(CSc2nnc(-c3cccnc3)n2Cc2ccco2)c1	/	.	.	/	/	/	/	/	/
O=C(COc1ncnc2ccccc12)N1CCN(c2ccccc2)CC1	.	.	.	.	.	/	/	/	/
Cc1nc2sc(C(c3ccco3)N3CCC(C)CC3)c(O)n2n1 (centres undefined)	.	.	.	.	-5.2	.	.	.	.
C/C(=N\NC(=O)c1ccncc1)c1cc2ccccc2o1	.	.	.	.	.	/	/	/	/
COc1ccc(OCC(=O)N2CCc3c([nH]c4ccccc34)C2c2ccccn2)cc1 (centres undefined)	.	.	.	.	-6.4	.	.	.	.
Cc1n[nH]c(C)c1CCc1nc2c3ccccc3nc(SCC(=O)Nc3ccccc3F)n2n1	.	.	.	.	-7	.	.	.	.
CSc1ccccc1NC(=S)NC1CCCCC1	.	.	.	.	.	/	/	/	/
CCN(CC)S(=O)(=O)c1cccc(C(=O)N/N=C/c2ccccn2)c1	.	.	.	.	.	/	/	/	/
CSc1ccc(CN2CCN(Cc3ccccc3)C(CCO)C2)cc1 (centres undefined)	.	.	.	.	-4.8	83%	.	.	.
CN1CCN(c2ccc(-c3ccnn3C(=O)Nc3ccccc3)cc2)CC1	.	.	.	.	-10	.	.	.	.
SMILES	MrgX1 allo act	RGS4 act	RGS4 inh	MrgX1 agonist	MrgX1 antagonist	MrgX1 antag conf	HEK293 Ca flux	HEK293 Ca counter	HEK293 Ca cntr2
Oc1c(/C=N/c2ccccn2)sc2ccccc12	.	.	.	.	-6.7	69%	.	.	.
O=C(NCc1ccc2c(c1)OCO2)c1ccc(NS(=O)(=O)c2ccc3c(c2)OCCO3)cc1	.	.	.	.	-6.9	.	.	.	.
COC(=O)CSc1nc2c(c(-c3ccc(C)o3)c1C#N)CCCC2	.	.	.	.	-6.9	.	.	.	.
Cc1cc(OCC(=O)NC(C)(C)C)ccc1Cl	.	.	.	.	.	/	/	/	/
CC(C)c1ccc(OCCCCN2CCCCC2)cc1	.	.	.	.	.	/	/	/	/
CCN(CC(=O)Nc1c(F)cccc1F)C(=O)COc1cccc2c1OC(C)(C)C2	.	.	.	.	-5.4	.	.	.	.
C=CCn1c(CSc2ccccc2[N+](=O)[O-])n[nH]c1=S	.	.	.	.	.	/	/	/	/
COc1ccccc1C(=O)NC1CCCCCCC1	.	.	.	.	-11	.	.	.	.
O=C(Nc1ccccc1C(=O)NCC1CCCO1)c1ccc(Cl)cc1Cl (centres undefined)	.	.	.	.	.	/	/	/	/
Cc1cc2oc(=O)cc(CN3CCN(S(=O)(=O)c4ccc5c(c4)OCCO5)CC3)c2cc1C	.	.	.	.	-8.6	.	.	.	.
O=C(CN1C(=O)NC2(CCCCC2)C1=O)N1CCN(S(=O)(=O)c2ccccc2)CC1	.	.	.	.	-5.5	.	.	.	.
Cc1ccc(Cl)cc1N1CCN(C(=O)CN(C2CCCCC2)S(C)(=O)=O)CC1	.	.	.	.	-12	.	.	.	.
COc1ccccc1NC(=O)N1CCC(NC(=O)C2CCCCC2)CC1	.	.	.	.	-8.2	.	.	.	.
CCn1c(=NC(=O)CN2C(=O)CCC2=O)sc2c(OC)ccc(OC)c21	.	.	.	.	-8.2	.	.	.	.
CCCC(C)NC(C)C(=O)NC1CCCC1 (centres undefined)	.	.	.	.	-4.97	.	.	.	.
CC(C)(C)NNC(=S)Nc1cccc(C(F)(F)F)c1	.	.	.	.	.	/	/	/	/
O=C(/C=C1\SC(=O)NC1=O)Nc1ccc(C(=O)O)cc1	.	.	.	.	-10	.	.	.	.
O=c1[nH]c(-c2ccc(F)cc2)nc2c1sc(=S)n2-c1ccccc1	.	.	.	.	.	/	/	/	/
Cc1cc(NC(=O)c2ccc(N3C(=O)CCC3=O)cc2)no1	.	.	.	.	-5.3	.	.	.	.
CCN1CNC(=S)N(c2cc(C)ccc2C)C1	.	.	.	.	-5.8	.	.	.	.
CCOC(=O)c1cnc(SC)nc1Oc1cccc(NS(=O)(=O)c2ccc(F)cc2)c1	.	.	.	.	-6.8	.	.	.	.
CCCCCCCCCCOC(=O)Cn1c(COc2ccccc2OC)[n+](C)c2ccccc21	.	-8.4	.	.	-11	59%	.	.	.
CCOc1ccc(NC(=S)NC(=O)C2CCCC2)cc1	.	.	.	.	-5.4	.	.	.	.
